Activity calls are given as the source filed them. The calls are words filed in the database; no cut-off is given here.
Experiments:
[1] = Chemical stability of the compound in buffer assessed as compound remaining at pH 1 after 1 hr by HPLC analysis; type: physicochemical; conditions: read-out: Stability
[2] = Chemical stability of the compound in buffer assessed as compound remaining at pH 1 after 2 hrs by HPLC analysis; type: physicochemical; conditions: read-out: Stability
[3] = Chemical stability of the compound in buffer assessed as compound remaining at pH 1 after 4 hrs by HPLC analysis; type: physicochemical; conditions: read-out: Stability
[4] = Chemical stability of the compound in buffer assessed as compound remaining at pH 4 after 2 hrs by HPLC analysis; type: physicochemical; conditions: read-out: Stability
[5] = Chemical stability of the compound in buffer assessed as compound remaining at pH 6 after 1 hr by HPLC analysis; type: physicochemical; conditions: read-out: Stability
[6] = Chemical stability of the compound in buffer assessed as compound remaining at pH 6 after 2 hrs by HPLC analysis; type: physicochemical; conditions: read-out: Stability
[7] = Chemical stability of the compound in buffer assessed as compound remaining at pH 6 after 8 hrs by HPLC analysis; type: physicochemical; conditions: read-out: Stability
[8] = Chemical stability of the compound in buffer assessed as compound remaining at pH 7.4 after 4 hrs by HPLC analysis; type: physicochemical; conditions: read-out: Stability
[9] = Chemical stability of the compound in buffer assessed as compound remaining at pH 7.4 after 8 hrs by HPLC analysis; type: physicochemical; conditions: read-out: Stability
[10] = Chemical stability of the compound in buffer assessed as compound remaining at pH 9 after 1 hr by HPLC analysis; type: physicochemical; conditions: read-out: Stability
[11] = Chemical stability of the compound in buffer assessed as compound remaining at pH 9 after 2 hrs by HPLC analysis; type: physicochemical; conditions: read-out: Stability
[12] = Chemical stability of the compound in buffer assessed as compound remaining at pH 9 after 4 hrs by HPLC analysis; type: physicochemical; conditions: read-out: Stability
[13] = Chemical stability of the compound in buffer assessed as compound remaining at pH 9 after 8 hrs by HPLC analysis; type: physicochemical; conditions: read-out: Stability
[14] = Chemical stability of the compound in buffer assessed as compound remaining at pH 9 after 24 hrs by HPLC analysis; type: physicochemical; conditions: read-out: Stability
[15] = Stability of the compound in simulated intestinal fluid assessed as compound remaining at pH 7.5 after 2 hrs by HPLC analysis; type: ADME; conditions: read-out: Stability
Outline: (§1)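 Drug incubated in simulated gastric fluid or simulated intestinal fluid and sampled at 0, 1, 2, 4, 8 and 24 h. Percent remaining was measured by reversed-phase C18 HPLC with photodiode-array detection, using a 20-min gradient of 10–70% acetonitrile against 10 mM sodium phosphate buffer at pH 7.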

[16] = Stability of the compound in simulated intestinal fluid assessed as compound remaining at pH 7.5 after 4 hrs by HPLC analysis; type: ADME; conditions: read-out: Stability; outline: as §1
[17] = Chemical stability of the compound in buffer assessed as pseudo-first-order rate constant at 50 degC at pH 7.4 by Arrhenius plot analysis; type: physicochemical
[18] = Half life of the compound in buffer at 25 degC at pH 7.4; type: ADME
Outline: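 Pseudo-first-order kobsd at each temperature was fitted to an Arrhenius plot, which was extrapolated to 25 and 4 °C. t1/2 and t90 (time for 10% loss) were calculated from the extrapolated kobsd.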

[19] = tested on: HT-29; assay: Antitumor activity against human HT-29 cells xenografted in athymic nude mouse at 0.3 to 0.9 mg/kg, ip qd administered for 28 days; type: functional, organism-based
Outline: (§2)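 Female athymic nude mice, 7–9 weeks, implanted s.c. on right flank with 1.74 × 10^6 HT-29 cells (ATCC, mycoplasma/rodent-pathogen tested) in 50% Matrigel/50% McCoy's 5A; randomized at mean tumor 110 mm3, 10/group. IP dosing in USP saline, 0.2 mL, over a 28-day treatment period. Tumor volume by caliper (L × W2/2) at least twice weekly, tumor weight at necropsy, survival, body weight.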

[20] = tested on: HT-29; assay: Antitumor activity against human HT-29 cells xenografted in athymic nude mouse at 0.9 mg/kg, ip qd administered for 2 weeks followed by 3 times per week; type: functional, organism-based; outline: as §2
[21] = tested on: Mus musculus; assay: Toxicity in athymic nude mouse xenografted with human HT-29 cells assessed as necrosis at 0.9 mg/kg, ip administered 14 days measured post last dose; type: organism-based; conditions: in vivo, 336 h
Outline: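 Female athymic nude mice, 7–9 weeks old, received 1.74 × 10^6 HT-29 cells subcutaneously in the right flank in 50% Matrigel/McCoy's 5A. Randomized at 110 mm3, 10 per group. Intraperitoneal dosing in USP saline (0.2 mL) over a 28-day period on the stated schedule. Body weights were taken twice weekly; clinical signs and survival were recorded.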

[22] = tested on: Mus musculus; assay: Toxicity in athymic nude mouse xenografted with human A2780 cells assessed as anorexia at 1.2 mg/kg, po administered for 30 days; type: organism-based; conditions: in vivo, 720 h
Outline: (§3)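 Female athymic nude mice, 7–9 weeks old, received 2.5 × 10^6 A2780 cells subcutaneously in the flank in 50% Matrigel/RPMI 1640. Mice were randomized at a mean tumor volume of 188 mm3, 10 per group. Daily oral gavage in USP saline (0.2 mL) for 30 days, dosed on group-mean body weight. Clinical signs, survival and body weights were recorded.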

[23] = tested on: Mus musculus; assay: Toxicity in athymic nude mouse xenografted with human A2780 cells assessed as dehydration at 1.2 mg/kg, po administered for 30 days; type: organism-based; conditions: in vivo, 720 h; outline: as §3
[24] = target: T1, Alkaline phosphatase, tissue-nonspecific isozyme (Bos taurus, UniProt P09487); assay: Prodrug conversion in glycine buffer assessed as bovine intestinal mucosal alkaline phosphatase-mediated triptolide and formaldehyde formation at pH 9.8; type: ADME; conditions: cattle, isolated protein
T1 sequence (P09487 whole entry): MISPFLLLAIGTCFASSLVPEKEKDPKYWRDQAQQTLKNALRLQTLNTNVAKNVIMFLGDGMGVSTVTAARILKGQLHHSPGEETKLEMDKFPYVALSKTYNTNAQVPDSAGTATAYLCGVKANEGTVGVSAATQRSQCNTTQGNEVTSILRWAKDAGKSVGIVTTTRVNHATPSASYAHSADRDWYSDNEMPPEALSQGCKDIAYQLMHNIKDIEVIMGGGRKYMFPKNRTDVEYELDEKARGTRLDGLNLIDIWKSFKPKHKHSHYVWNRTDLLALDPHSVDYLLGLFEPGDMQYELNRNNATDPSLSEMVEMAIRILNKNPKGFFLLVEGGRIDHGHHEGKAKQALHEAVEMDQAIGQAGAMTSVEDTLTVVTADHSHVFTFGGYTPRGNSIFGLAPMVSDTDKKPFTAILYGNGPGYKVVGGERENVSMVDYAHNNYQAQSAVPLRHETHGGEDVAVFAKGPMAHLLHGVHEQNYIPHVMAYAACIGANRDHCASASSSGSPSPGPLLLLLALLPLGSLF

[25] = tested on: Mus musculus; assay: Toxicity in athymic nude mouse xenografted with human A2780 cells assessed as morbidity at 0.6 to 0.9 mg/kg, po administered for 30 days; type: organism-based; conditions: in vivo, 720 h; outline: as §3
[26] = Stability of the compound in simulated gastric fluid assessed as compound remaining after 1 hr by HPLC analysis
[27] = Stability of the compound in simulated gastric fluid assessed as compound remaining after 4 hrs by HPLC analysis
[28] = Stability of the compound in simulated gastric fluid assessed as compound remaining after 24 hrs by HPLC analysis

## CC(C)[C@]12O[C@H]1[C@@H]1O[C@]13[C@]1(O[C@H]1C[C@H]1C4=C(CC[C@@]13C)C(=O)OC4)[C@@H]2OCOP(=O)([O-])[O-].[Na+].[Na+] [MINNELIDE]
[1]
  remaining at 1 h: 89%
[2]
  remaining at 2 h: 79%
[3]
  remaining at 4 h: 62%
[4]
  remaining at 2 h: 100%
[5]
  remaining at 1 h: 100%
[6]
  remaining at 2 h: 100%
[7]
  remaining at 8 h: 100%
[8]
  remaining at 4 h: 100%
[9]
  remaining at 8 h: 100%
[10]
  remaining at 1 h: 100%
[11]
  remaining at 2 h: 100%
[12]
  remaining at 4 h: 100%
[13]
  remaining at 8 h: 100%
[14]
  remaining at 24 h: 100%
[15]
  remaining at 2 h: 100%
[16]
  remaining at 4 h: 100%
[17]
  K: 0.001052 h⁻¹
[18]
  t1/2: 0.92 yr
[19]
  Activity: Active
[20]
  Activity: Active
[21]
  Activity: Toxic
[22]
  Activity: Toxic
[23]
  Activity: Toxic
[24]
  Drug metabolism: metabolite_detected
[25]
  Activity: Toxic
[26]
  remaining at 1 h: 93%
[27]
  remaining at 4 h: 71%
[28]
  remaining at 24 h: 0%

— ChEMBL document CHEMBL3739335, “Phosphonooxymethyl Prodrug of Triptolide: Synthesis, Physicochemical Characterization, and Efficacy in Human Colon Adenocarcinoma and Ovarian Cancer Xenografts” (J Med Chem, 2015)
